Measured values from ChEMBL document CHEMBL4387708, “Enhancement of Benzothiazoles as Pteridine Reductase-1 Inhibitors for the Treatment of Trypanosomatidic Infections” (J Med Chem, 2019).
pIC50: −log10 of the molar value.

Assays:
Trypanosoma cruzi = assay: Growth inhibition of trypomastigote form of Trypanosoma cruzi Y infected in human U2OS cells at 50 uM measured after 72 hrs by DRAQ5 DNA dye based confocal microscopic analysis relative to control; format: organism-based; conditions: for growth inhibition (GI): trypanosoma cruzi, 50 µM; for inhibition at 50 µM: Trypanosoma cruzi, Y, U2OS, read-out: GI
Leishmania infantum = assay: Growth inhibition of luciferase expressing Leishmania infantum axenic amastigotes infected in human THP1 cells at 10 uM measured after 72 hrs by steady-glo luminescence assay relative to control; format: organism-based; conditions: for growth inhibition (GI): leishmania infantum, 72 h, 10 µM; for inhibition at 10 µM: Leishmania infantum, THP-1, 72 h, read-out: GI
[1] = Inhibition of N-terminal His-tagged Trypanosoma brucei pteridine reductase 1 using di-hydrobiopterine as substrate measured at 1 min interval for 50 mins in presence of NADPH
How it was run: (§1)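 Photometric PTR1 assay with NADPH and dihydrobiopterin substrate. H₄B formation is coupled non-enzymatically to cytochrome c reduction, read as signal increase at 550 nm.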

Trypanosoma brucei [2] = assay: Inhibition of N-terminal His-tagged Trypanosoma brucei pteridine reductase 1 at 50 uM using di-hydrobiopterine as substrate measured at 1 min interval for 50 mins in presence of NADPH relative to control; how it was run: as §1
[3] = target: T1, Pteridine reductase 1 (Leishmania major) (UniProt Q01782); assay: Inhibition of Leishmania major pteridine reductase 1 at 50 uM using di-hydrobiopterine as substrate in presence of NADPH relative to control; how it was run: as §1
T1 sequence (whole entry): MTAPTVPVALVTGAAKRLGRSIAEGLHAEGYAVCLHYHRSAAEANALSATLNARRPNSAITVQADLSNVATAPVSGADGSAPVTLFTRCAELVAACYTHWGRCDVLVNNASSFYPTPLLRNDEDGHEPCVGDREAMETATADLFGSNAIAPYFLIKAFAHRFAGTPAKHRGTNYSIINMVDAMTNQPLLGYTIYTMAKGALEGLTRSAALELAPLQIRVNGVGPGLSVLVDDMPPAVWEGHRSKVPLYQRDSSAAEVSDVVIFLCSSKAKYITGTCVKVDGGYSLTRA

Trypanosoma brucei [4] = assay: Growth inhibition of Trypanosoma brucei bloodstream forms at 10 uM measured after 72 hrs by resazurin-based fluorescence assay relative to control; format: organism-based; conditions: for inhibition at 10 µM: Trypanosoma brucei, read-out: GI
[5] = target: Voltage-gated inwardly rectifying potassium channel KCNH2 (Homo sapiens, UniProt Q12809); assay: Displacement of Tracer Red from human ERG by fluorescence polarization assay
Chain of Voltage-gated inwardly rectifying potassium channel KCNH2 (Q12809 whole entry): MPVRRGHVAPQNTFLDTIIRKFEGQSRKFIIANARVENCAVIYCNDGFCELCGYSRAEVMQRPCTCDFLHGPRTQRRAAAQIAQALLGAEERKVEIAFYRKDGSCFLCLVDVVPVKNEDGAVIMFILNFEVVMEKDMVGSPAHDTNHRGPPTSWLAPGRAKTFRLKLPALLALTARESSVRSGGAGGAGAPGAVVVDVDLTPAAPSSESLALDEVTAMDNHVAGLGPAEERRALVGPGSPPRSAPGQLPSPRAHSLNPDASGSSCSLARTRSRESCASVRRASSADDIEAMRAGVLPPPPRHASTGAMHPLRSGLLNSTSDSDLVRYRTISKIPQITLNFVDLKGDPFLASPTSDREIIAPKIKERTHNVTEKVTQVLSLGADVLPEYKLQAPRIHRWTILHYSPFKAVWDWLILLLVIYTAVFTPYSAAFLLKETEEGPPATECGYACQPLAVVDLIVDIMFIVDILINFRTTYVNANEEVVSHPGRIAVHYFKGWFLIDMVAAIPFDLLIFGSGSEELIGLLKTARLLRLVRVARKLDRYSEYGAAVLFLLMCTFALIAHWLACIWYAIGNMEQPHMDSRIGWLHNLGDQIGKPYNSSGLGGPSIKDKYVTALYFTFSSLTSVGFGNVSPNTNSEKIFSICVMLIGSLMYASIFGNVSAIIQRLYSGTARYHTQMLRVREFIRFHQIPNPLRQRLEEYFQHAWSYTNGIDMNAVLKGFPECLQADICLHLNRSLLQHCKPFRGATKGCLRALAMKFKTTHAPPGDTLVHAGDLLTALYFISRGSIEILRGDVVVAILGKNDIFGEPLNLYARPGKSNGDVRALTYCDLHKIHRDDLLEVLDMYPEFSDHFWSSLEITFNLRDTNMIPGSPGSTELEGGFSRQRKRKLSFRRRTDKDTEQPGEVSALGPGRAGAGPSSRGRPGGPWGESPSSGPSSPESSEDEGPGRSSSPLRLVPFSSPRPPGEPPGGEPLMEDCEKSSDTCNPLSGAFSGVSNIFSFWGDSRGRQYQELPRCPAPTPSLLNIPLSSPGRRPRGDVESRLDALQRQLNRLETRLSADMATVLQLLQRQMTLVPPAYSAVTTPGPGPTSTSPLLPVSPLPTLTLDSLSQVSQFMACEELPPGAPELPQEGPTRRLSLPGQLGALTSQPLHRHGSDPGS

Cytochrome P450 1A2 = target: T2, Cytochrome P450 1A2 (Homo sapiens, UniProt P05177); assay: Inhibition of human CYP1A2 expressed in baculovirus infected insect cells using beetle D-luciferin as substrate preincubated for 30 mins followed by NADPH addition and measured after 30 mins by CYP450-Glo assay
T2 sequence (P05177 whole entry): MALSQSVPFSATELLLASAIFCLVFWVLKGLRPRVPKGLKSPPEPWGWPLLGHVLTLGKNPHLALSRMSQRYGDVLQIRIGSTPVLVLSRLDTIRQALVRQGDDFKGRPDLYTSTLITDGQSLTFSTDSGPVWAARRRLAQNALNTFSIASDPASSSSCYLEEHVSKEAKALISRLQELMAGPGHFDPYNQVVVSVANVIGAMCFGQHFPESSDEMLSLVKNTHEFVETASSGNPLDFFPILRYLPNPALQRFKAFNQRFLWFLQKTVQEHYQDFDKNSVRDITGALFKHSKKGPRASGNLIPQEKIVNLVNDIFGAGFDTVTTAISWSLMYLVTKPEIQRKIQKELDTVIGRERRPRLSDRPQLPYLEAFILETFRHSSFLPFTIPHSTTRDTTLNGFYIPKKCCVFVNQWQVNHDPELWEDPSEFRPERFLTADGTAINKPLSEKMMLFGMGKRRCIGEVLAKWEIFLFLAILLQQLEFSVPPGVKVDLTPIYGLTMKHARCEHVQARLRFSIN

Cytochrome P450 2C9 = Cytochrome P450 2C9 (Homo sapiens, UniProt P11712); assay: Inhibition of human CYP2C9 expressed in baculovirus infected insect cells using beetle D-luciferin as substrate preincubated for 30 mins followed by NADPH addition and measured after 30 mins by CYP450-Glo assay
Chain of Cytochrome P450 2C9 (P11712 whole entry): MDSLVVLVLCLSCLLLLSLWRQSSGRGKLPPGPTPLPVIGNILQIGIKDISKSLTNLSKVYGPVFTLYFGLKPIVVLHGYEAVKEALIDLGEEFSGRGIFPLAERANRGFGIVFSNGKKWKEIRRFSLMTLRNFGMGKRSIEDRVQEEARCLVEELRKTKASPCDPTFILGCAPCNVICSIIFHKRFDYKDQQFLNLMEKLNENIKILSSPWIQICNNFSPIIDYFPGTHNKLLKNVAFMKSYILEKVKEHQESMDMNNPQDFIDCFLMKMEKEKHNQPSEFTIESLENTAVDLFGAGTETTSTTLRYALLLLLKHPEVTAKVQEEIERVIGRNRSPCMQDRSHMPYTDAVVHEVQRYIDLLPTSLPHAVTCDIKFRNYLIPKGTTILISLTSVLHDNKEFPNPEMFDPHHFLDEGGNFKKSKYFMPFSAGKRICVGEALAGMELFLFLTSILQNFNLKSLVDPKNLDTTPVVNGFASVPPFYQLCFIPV

Cytochrome P450 2C19 = Cytochrome P450 2C19 (Homo sapiens, UniProt P33261); assay: Inhibition of human CYP2C19 expressed in baculovirus infected insect cells using beetle D-luciferin as substrate preincubated for 30 mins followed by NADPH addition and measured after 30 mins by CYP450-Glo assay
Chain of Cytochrome P450 2C19 (P33261 whole entry): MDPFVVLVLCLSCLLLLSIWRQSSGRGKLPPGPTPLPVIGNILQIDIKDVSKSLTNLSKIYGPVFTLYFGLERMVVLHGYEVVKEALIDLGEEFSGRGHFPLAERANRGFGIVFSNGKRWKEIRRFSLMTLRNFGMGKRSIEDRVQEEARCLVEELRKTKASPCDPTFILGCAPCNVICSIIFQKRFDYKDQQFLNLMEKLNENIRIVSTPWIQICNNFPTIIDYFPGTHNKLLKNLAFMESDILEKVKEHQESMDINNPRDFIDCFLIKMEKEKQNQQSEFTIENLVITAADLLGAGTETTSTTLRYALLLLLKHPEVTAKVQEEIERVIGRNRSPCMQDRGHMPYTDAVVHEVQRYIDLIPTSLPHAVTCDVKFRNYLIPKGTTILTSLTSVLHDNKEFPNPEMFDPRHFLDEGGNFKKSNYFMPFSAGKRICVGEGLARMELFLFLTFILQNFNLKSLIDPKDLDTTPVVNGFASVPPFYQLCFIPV

Cytochrome P450 2D6 = Cytochrome P450 2D6 (Homo sapiens, UniProt P10635); assay: Inhibition of human CYP2D6 expressed in baculovirus infected insect cells using beetle D-luciferin as substrate preincubated for 30 mins followed by NADPH addition and measured after 30 mins by CYP450-Glo assay
Chain of Cytochrome P450 2D6 (P10635 whole entry): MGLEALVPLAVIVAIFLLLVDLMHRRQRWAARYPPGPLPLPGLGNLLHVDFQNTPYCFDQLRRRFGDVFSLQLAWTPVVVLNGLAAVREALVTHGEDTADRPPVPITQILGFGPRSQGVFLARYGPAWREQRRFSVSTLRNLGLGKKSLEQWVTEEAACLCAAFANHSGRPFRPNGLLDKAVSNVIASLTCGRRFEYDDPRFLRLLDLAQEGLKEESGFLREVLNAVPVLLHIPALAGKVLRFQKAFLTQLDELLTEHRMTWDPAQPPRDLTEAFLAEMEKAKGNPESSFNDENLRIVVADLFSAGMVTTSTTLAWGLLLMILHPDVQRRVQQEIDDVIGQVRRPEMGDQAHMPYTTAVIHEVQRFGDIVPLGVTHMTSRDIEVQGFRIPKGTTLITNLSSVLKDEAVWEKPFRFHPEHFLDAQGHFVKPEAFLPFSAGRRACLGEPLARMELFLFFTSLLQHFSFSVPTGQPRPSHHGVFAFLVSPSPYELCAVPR

Cytochrome P450 3A4 = Cytochrome P450 3A4 (Homo sapiens, UniProt P08684); assay: Inhibition of human CYP3A4 expressed in baculovirus infected insect cells using beetle D-luciferin as substrate preincubated for 30 mins followed by NADPH addition and measured after 30 mins by CYP450-Glo assay
Chain of Cytochrome P450 3A4 (P08684 whole entry): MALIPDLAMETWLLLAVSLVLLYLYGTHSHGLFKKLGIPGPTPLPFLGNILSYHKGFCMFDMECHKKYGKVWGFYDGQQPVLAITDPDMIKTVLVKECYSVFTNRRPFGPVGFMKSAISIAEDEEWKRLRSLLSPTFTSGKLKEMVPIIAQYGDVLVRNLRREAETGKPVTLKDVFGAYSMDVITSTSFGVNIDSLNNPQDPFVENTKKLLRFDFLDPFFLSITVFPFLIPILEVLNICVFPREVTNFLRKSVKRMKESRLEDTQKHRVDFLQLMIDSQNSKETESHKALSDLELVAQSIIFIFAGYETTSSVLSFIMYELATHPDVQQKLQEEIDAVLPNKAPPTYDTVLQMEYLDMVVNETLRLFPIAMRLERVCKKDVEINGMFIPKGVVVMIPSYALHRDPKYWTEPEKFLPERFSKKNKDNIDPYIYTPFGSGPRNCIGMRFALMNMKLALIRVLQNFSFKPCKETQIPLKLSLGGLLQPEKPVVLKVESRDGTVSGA

[6] = Cytotoxicity against human A549 cells after 48 hrs by Celltiter-glo assay; format: cell-based
[7] = Cytotoxicity against human THP1 cells after 72 hrs by MTT assay; format: cell-based, THP-1; conditions: read-out: NOAEL
[8] = Cytotoxicity against human U2OS cells assessed as reduction in cell number; format: cell-based
[9] = Mitochondrial toxicity in human 786-O cells measured after 6 hrs by MitoTracker Red chloromethyl-X-rosamine based assay; format: cell-based, 786-0
[10] = Selectivity ratio of IC50 for Leishmania major pteridine reductase 1 to IC50 for N-terminal His-tagged Trypanosoma brucei pteridine reductase 1
Pteridine reductase 1 = target: T3, Pteridine reductase 1 (Leishmania major, UniProt Q01782); assay: Inhibition of Leishmania major pteridine reductase 1 using di-hydrobiopterine as substrate in presence of NADPH; conditions: read-out: IC50; how it was run: as §1
T3 sequence (Q01782 whole entry): T1 sequence (whole entry)

pIC50 [1] | inhibition (Trypanosoma brucei [2]) [%] | inhibition [3] [%] | pIC50 (Cytochrome P450 1A2) | pIC50 (Cytochrome P450 2C9) | pIC50 (Cytochrome P450 2C19) | pIC50 (Cytochrome P450 2D6) | pIC50 (Cytochrome P450 3A4) | Ratio IC50 [10] | pIC50 (Pteridine reductase 1) | SMILES | growth inhibition (GI) (Trypanosoma cruzi) | growth inhibition (GI) (Leishmania infantum) | inhibition at 10 µM (Trypanosoma brucei [4]) [%] | pIC50 [5] | GI50 at 48 h [6] [µM] | MNTC at 72 h [7] [µM] | GI50 [8] [µM] | IC50 at 6 h [9] [µM] | inhibition at 50 µM (Trypanosoma cruzi) [%] | also measured
4.66 | > 60 | 1.97 | < 4.60 | < 4.60 | < 4.60 | < 4.60 | < 4.60 | 2 to 100 |  | COC(=O)C1CCN(C(=O)c2ccc(CNC(=O)c3ccc4nc(N)sc4c3)cc2)CC1 | Non-Toxic | Non-Toxic | 24 | > 5.00 | > 25 | > 25 | > 25 | < 10 |  | 
 | 16.7 | 26.9 | > 5.00 | < 4.60 | > 5.00 | > 5.00 | < 4.60 | 2 to 100 |  | CSc1ccc2nc(N)sc2c1 |  | Non-Toxic | 12 | > 5.00 | > 25 | > 25 | > 25 | < 10 | 22.5 | 
 | 47.8 | > 60 | < 4.60 | < 4.60 | 4.60 to 5.00 | > 5.00 | > 5.00 | 2 to 100 | 5.61 | Nc1nc2c(O)cc(C(=O)NCc3ccccc3)cc2s1 |  |  | 15 | < 4.60 | > 25 | > 25 | > 25 | > 25 | 28.8 | inhibition at 10 µM (Leishmania infantum): 11%
7.05 |  |  |  |  |  |  |  |  | 4.87 | CCc1nc(N)nc(N)c1-c1ccc(Cl)cc1 [PYRIMETHAMINE] |  |  |  |  |  |  |  |  |  | 
5.16 | > 60 | > 60 | < 4.60 |  |  |  |  |  | 4.72 | Nc1nc2ccc(C(=O)NCc3ccc(C(=O)NCc4ccccc4)cc3)cc2s1 | Non-Toxic | Non-Toxic | 53 | < 4.60 | > 25 | 10 to 25 | > 25 | > 25 |  | 
5.12 | > 60 | 18.3 | 4.60 to 5.00 | < 4.60 | < 4.60 | > 5.00 | < 4.60 | 2 to 100 |  | Nc1nc2ccc(C(=O)NCCc3cccs3)cc2s1 |  | Non-Toxic | 17 | > 5.00 | > 25 | > 25 | > 25 | > 25 | 29.8 | 
4.82 | > 60 | > 60 |  |  |  |  |  |  | 4.03 | Nc1nc2ccc(OC(F)(F)F)cc2s1 [RILUZOLE] | Non-Toxic | Non-Toxic |  |  | 10 to 25 | > 25 | > 25 | > 25 |  | growth inhibition (GI) (Trypanosoma brucei [4]; trypanosoma brucei, 10 µM): Non-Toxic
 |  |  | < 4.60 |  | < 4.60 | 4.60 to 5.00 |  |  |  | N=C(N)c1ccc(OCCCCCOc2ccc(C(=N)N)cc2)cc1 [PENTAMIDINE] |  |  |  |  | > 25 | > 25 |  | > 25 |  | 
4.24 | > 60 | 27.1 | < 4.60 | < 4.60 | < 4.60 | 4.60 to 5.00 | < 4.60 | 2 to 100 |  | Nc1nc2ccc(S(=O)(=O)Cc3ccccc3)cc2s1 | Non-Toxic | Non-Toxic | 5 | < 4.60 | > 25 | > 25 | > 25 | > 25 |  | 
 | 16.7 | 26.9 | < 4.60 | < 4.60 | > 5.00 | > 5.00 | 4.60 to 5.00 | 2 to 100 |  | Nc1nc2ccc(S(=O)(=O)Cc3ccc(Cl)c(Cl)c3)cc2s1 |  |  | 37 | < 4.60 | 10 to 25 | 10 to 25 | > 25 | > 25 | 32.8 | inhibition at 10 µM (Leishmania infantum): 21%
4.24 | > 60 | 24.1 | < 4.60 | < 4.60 | < 4.60 | > 5.00 | 4.60 to 5.00 | 2 to 100 |  | Nc1nc2ccc(C(=O)N(CCO)Cc3ccccc3)cc2s1 | Non-Toxic |  | 8 | < 4.60 | > 25 | > 25 | > 25 | > 25 |  | inhibition at 10 µM (Leishmania infantum): 20%
 | 36.4 | 23.3 | 4.60 to 5.00 | 4.60 to 5.00 | < 4.60 | 4.60 to 5.00 | 4.60 to 5.00 | 2 to 100 |  | COC(=O)C1CCN(C(=O)c2ccc3nc(N)sc3c2)CC1 |  |  | 19 | < 4.60 | > 25 | > 25 | > 25 | > 25 | 64.2 | inhibition at 10 µM (Leishmania infantum): 8%
5.48 | > 60 | > 60 | < 4.60 |  |  | < 4.60 | < 4.60 |  | 4.50 | COC(=O)C1CCN(C(=O)c2ccc(COc3ccc4nc(N)sc4c3)cc2)CC1 |  | Non-Toxic | 52 | < 4.60 | > 25 | 10 to 25 | > 25 | > 25 | 27 | 
 | 29.9 | 15.2 | 4.60 to 5.00 | < 4.60 | 4.60 to 5.00 | > 5.00 | 4.60 to 5.00 | 2 to 100 |  | COc1ccc2nc(N)sc2c1 |  | Non-Toxic | 6 | > 5.00 | < 10 | > 25 | > 25 | < 10 | 32.9 | 
 | 30.8 | 67.1 | < 4.60 | < 4.60 | < 4.60 | < 4.60 | < 4.60 | 2 to 100 |  | COc1cc(CNC(=O)c2ccc3nc(N)sc3c2)cc(OC)c1OC |  | Non-Toxic | 9 | < 4.60 | > 25 | > 25 | > 25 | > 25 | 19.8 | 
